The entries come from a sample that favours hits as a whole.
INS promoter act = TRM-6 insulin promoter activation | TRM-6 cells (human fetal islet line), insulin promoter eGFP reporter, imaging; plate-scaled: unstimulated 0, stimulated control 100 | activation, % at 2 µM | 130,000 tested, 0.81% active | AID 1296;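 active = activation at 2 µM above a set limit, confirmed on inspection of the cell images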;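 also: share of cells whose green reporter signal exceeds an intensity cutoff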
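Material: TRM-6 insulin promoter–eGFP reporter cells. Buffer or medium: Low-glucose (5.5 mM) medium with tamoxifen. Probe or stimulus: tamoxifen at 0.75 µM added at seeding for reporter induction. Times: tamoxifen pre-incubation 15 h overnight, then compound exposure 48 h at 37 °C. Detection: high-content imaging of fixed cells with Hoechst nuclear stain.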
Active calls of the source: *.

SMILES	INS promoter act
C#CCN1C(=O)S/C(=C/C=C/c2ccc(N(C)C)cc2)C1=O	270*
COC(=O)COc1ccc(S(=O)(=O)Nc2ccc(C(N)=O)cc2)cc1C	3
CCNc1c(NC(C)=O)c(=O)oc2ccccc12	200*
CN1C(=O)/C(=C/c2ccccc2OCc2ccccc2F)NC1=S	5
CC(C)C(=O)NC(NC(=O)C(C)C)c1ccc([N+](=O)[O-])cc1	0
COc1cccc(-c2csc3nc[nH]c(=O)c23)c1	-89
COC(=O)c1ccc(COC(=O)CCC(=O)c2cccs2)cc1	0
COc1cc(NC(=O)CSc2nc3ccccc3n2-c2ccccc2)c(C)cc1[N+](=O)[O-]	7
COc1ccc[nH]c1=O	154*
COc1ccccc1N1CCN(C(CNS(=O)(=O)c2ccccc2)c2cccnc2)CC1 (stereo not drawn)	-10
CCCCC(=O)NC(=S)Nc1nnn(CCC)n1	0
O=C(Cn1c(=O)n(-c2ccc(F)cc2)c(=O)c2sccc21)NC1CCCCC1	-7
N#CCCn1ncn(-c2ccccc2)c1=S	173*
CCOC(=O)c1sc2nc(N3CCOCC3)c3c(c2c1N)CCN(C)C3	500*
N#Cc1ccc(OCC(=O)N/N=C(\CCC(=O)O)c2cccs2)cc1	136
Cc1cc(=O)n2[nH]c(C(=O)O)nc2n1	77*
COC(=O)Cc1ccc(NC(=O)c2cccs2)cc1	460*
CCOc1ccccc1C(=O)N1c2ccccc2Sc2ccccc21	100*
O=[N+]([O-])c1ccc(NC(=S)N2CCc3ccccc3C2)cc1	-3
COc1ccc(CCNC(=O)Cn2nc([N+](=O)[O-])c(Br)c2C)cc1OC	0
c1ccc(CC(Nc2ccccn2)c2ccccc2)cc1 (stereo not drawn)	0
O=C1C2C3C=CC(C3)C2C(=O)N1c1ccc(N2CCN(c3ccccn3)CC2)c([N+](=O)[O-])c1 (stereo not drawn)	-85
C=C(C)CNC(=S)N1CCNC(=O)C1CC(=O)OC (stereo not drawn)	-7
O=C1/C(=C/c2ccco2)CCc2ccccc21	0
O=CNc1ccc(S(=O)(=O)NCc2ccccc2)cc1	-9
SMILES	INS promoter act
CCOc1ccc(NC(=O)c2sc(N3CCOCC3)nc2-c2ccccc2)cc1	-6
COc1cc(C(=O)NCc2nnc(SCC(=O)Nc3nccs3)o2)cc(OC)c1OC	144
Cc1ccc(S(=O)(=O)Nc2ccc(S(=O)(=O)NC(C)(C)C)cc2)cc1	8
O=C(c1cc2ccccc2oc1=O)N1CCN(c2ncccn2)CC1	-79
Cc1c(NC2(C#N)CCCCC2)c(=O)n(-c2ccccc2)n1C	7
O=C(c1ccccc1)N1CCCCC(S(=O)(=O)c2ccc3ccccc3c2)C1=O (stereo not drawn)	4
FC(F)(F)c1cnc(Sc2nnc(-c3cccs3)n2CC2CCCO2)c(Cl)c1 (stereo not drawn)	-8
O=C(Nc1ccc(Oc2ccc(C(F)(F)F)cn2)c(Cl)c1)C1CC1	8
Cc1cc(NC(=O)COC(=O)COc2ccc(C(=O)c3ccccc3)cc2)no1	-8
CCOC(=O)N1CCN(C(=O)CSc2ccc(-c3ccncc3)nn2)CC1	-75
Cc1cc(NC(=O)CSc2nc3ccsc3c(=O)n2NC(=O)c2ccccc2)no1	436*
CC(=O)NC1C(Oc2ccc3c(C)cc(=O)oc3c2)OC(COC(C)=O)C(OC(C)=O)C1OC(C)=O (stereo not drawn)	-8
CCN(CCCNC(=O)C1CCN(S(=O)(=O)N2CCOCC2)CC1)c1cccc(C)c1	114
CCOC(=O)CCN(Cc1sccc1C)S(=O)(=O)c1ccc(F)cc1	77*
OC(CN1C2=NCCN2c2ccccc21)c1ccc(Br)cc1 (stereo not drawn)	-3
CCOc1ccc(C(=O)NC(=S)Nc2ccccc2N2CCC(C)CC2)cc1[N+](=O)[O-]	-7
COc1ccc(C(=O)N2CCc3ccccc32)cc1	-6
CSc1nnc(SCC2=NNC(=O)SC2)s1	-8
CC(C)(C)c1ccc(Cn2nc(CC(=O)O)c3ccccc3c2=O)cc1	272*
C=CCOC(=O)C1=C(C)NC(C)=C(C(=O)OCC=C)C1c1cn(-c2ccccc2)nc1-c1ccco1	106
COc1ccc(CCNC(=O)CC2SC(=NCCc3ccccc3)NC2=O)cc1OC (stereo not drawn)	7
O=C(Nc1ccccc1C(=O)NCc1ccco1)NC1CCCCC1	-10
NC(=O)C1CCN(C(=O)Cn2cccc2C(=O)c2ccccc2)CC1	-10
CCNc1nc(NCC)nc(SCCOc2ccc(C)cc2)n1	0
Cc1c(OCc2ccccc2)c(=O)ccn1Cc1ccc(F)cc1	2
CN(/N=C/c1cccnc1)c1cnc2ccccc2n1	-78
CCOc1ccccc1-n1c(=O)c2ccccc2c2ccccc2c1=O	-5
CCOC(=O)/C(C#N)=C\c1ccc(CC)s1	3
CN1C(=O)/C(=C/c2cn(CC(=O)N3CCCCC3)c3ccccc23)c2ccccc21	4
O=S(=O)(/N=C(/Nc1ccc(F)c(F)c1F)c1ccccc1)c1ccccc1	6

From PubChem BioAssay
